Source: ChEMBL document CHEMBL5329147, “Synthesis of tryptanthrin appended dispiropyrrolidine oxindoles and their antibacterial evaluation” (RSC Med Chem, 2023)
≈ marks a conversion by molar mass, not a printed value.

How the values were obtained:
Staphylococcus aureus [1] = experiment: Antibacterial activity against Staphylococcus aureus ATCC 29213 assessed as bacterial growth inhibition incubated for 18 to 24 hrs by broth microdilution method; assay type: functional; conditions: time 18-24 hrs
In short: (§1)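 CLSI broth microdilution. Overnight starter cultures (single colony, MHBII, 37 °C, shaking 18–24 h) were diluted by OD600 to 10^6 CFU/mL in MHBII. Two-fold dilutions from […] were made from 10 mg/mL DMSO stocks, then incubated 37 °C for 18-24 h. The MIC was the lowest concentration with no visible growth. Three independent runs, duplicate samples.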

Staphylococcus aureus [2] = experiment: Synergistic antibacterial activity against Staphylococcus aureus ATCC 29213 assessed as bacterial growth inhibition incubated for 24 hrs in presence of (S)-8''-Bromo-1-ethyl-1'-methyl-2,12''-dioxo-12''H-dispiro[indoline-3,4'-pyrrolidine-2',6''-indolo[2,1-b]quinazoline]-3',3'-dicarbonitrile by checkerboard assay; assay type: functional
In short: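 Checkerboard in 96-well plates: two-fold serial dilutions, one agent along abscissa, partner antibiotic along ordinate. Wells received ~10⁵ CFU/mL S. aureus ATCC 29213 in MHBII. Incubation 37 °C, 24 h. ΣFIC = FIC A + FIC B, each FIC being combination MIC divided by MIC alone.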

Staphylococcus aureus [3] = experiment: Antibacterial activity against methicillin resistant Staphylococcus aureus NRS 129 assessed as bacterial growth inhibition incubated for 18 to 24 hrs by broth microdilution method; assay type: functional; conditions: time 18-24 hrs
In short: (§2)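 CLSI broth microdilution in MHBII; overnight starter cultures (single MHA colony, 37 °C, shaking) adjusted by OD600 to 10^6 CFU/mL. Compounds from DMSO stocks (10 mg/mL), two-fold series 64–0.5 mg/L. Incubation 37 °C, 18-24 h. MIC = lowest concentration with no visible growth. Three independent determinations, each in duplicate.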

Staphylococcus aureus [4] = experiment: Antibacterial activity against vancomycin resistant Staphylococcus aureus […] 12 assessed as bacterial growth inhibition incubated for 18 to 24 hrs by broth microdilution method; assay type: functional; conditions: time 18-24 hrs; in short: as §2
Staphylococcus aureus [5] = experiment: Antibacterial activity against methicillin resistant Staphylococcus aureus NRS 186 assessed as bacterial growth inhibition incubated for 18 to 24 hrs by broth microdilution method; assay type: functional; conditions: time 18-24 hrs; in short: as §2
Staphylococcus aureus [6] = experiment: Antibacterial activity against methicillin resistant Staphylococcus aureus NRS 193 assessed as bacterial growth inhibition incubated for 18 to 24 hrs by broth microdilution method; assay type: functional; conditions: time 18-24 hrs; in short: as §2
Staphylococcus aureus [7] = experiment: Antibacterial activity against vancomycin resistant Staphylococcus aureus […] 4 assessed as bacterial growth inhibition incubated for 18 to 24 hrs by broth microdilution method; assay type: functional; conditions: time 18-24 hrs; in short: as §2
Staphylococcus aureus [8] = experiment: Antibacterial activity against methicillin resistant Staphylococcus aureus NRS 194 assessed as bacterial growth inhibition incubated for 18 to 24 hrs by broth microdilution method; assay type: functional; conditions: time 18-24 hrs; in short: as §2
Staphylococcus aureus [9] = experiment: Antibacterial activity against methicillin sensitive Staphylococcus aureus ATCC 29213 assessed as bacterial growth inhibition incubated for 18 to 24 hrs by broth microdilution method; assay type: functional; conditions: time 18-24 hrs; in short: as §2
Staphylococcus aureus [10] = experiment: Antibacterial activity against methicillin resistant Staphylococcus aureus NRS 192 assessed as bacterial growth inhibition incubated for 18 to 24 hrs by broth microdilution method; assay type: functional; conditions: time 18-24 hrs; in short: as §2
Staphylococcus aureus [11] = experiment: Antibacterial activity against methicillin resistant Staphylococcus aureus NRS 119 assessed as bacterial growth inhibition incubated for 18 to 24 hrs by broth microdilution method; assay type: functional; conditions: time 18-24 hrs; in short: as §2
Staphylococcus aureus [12] = experiment: Antibacterial activity against methicillin resistant Staphylococcus aureus NRS 198 assessed as bacterial growth inhibition incubated for 18 to 24 hrs by broth microdilution method; assay type: functional; conditions: time 18-24 hrs; in short: as §2
Staphylococcus aureus [13] = experiment: Antibacterial activity against methicillin resistant Staphylococcus aureus NRS 191 assessed as bacterial growth inhibition incubated for 18 to 24 hrs by broth microdilution method; assay type: functional; conditions: time 18-24 hrs; in short: as §2
Acinetobacter baumannii = experiment: Antibacterial activity against Acinetobacter baumannii BAA-1605 assessed as bacterial growth inhibition incubated for 18 to 24 hrs by broth microdilution method; assay type: functional; conditions: time 18-24 hrs; in short: as §1
Klebsiella pneumoniae = experiment: Antibacterial activity against Klebsiella pneumoniae BAA 1705 assessed as bacterial growth inhibition incubated for 18 to 24 hrs by broth microdilution method; assay type: functional; conditions: time 18-24 hrs; in short: as §1
Pseudomonas aeruginosa = experiment: Antibacterial activity against Pseudomonas aeruginosa ATCC 27853 assessed as bacterial growth inhibition incubated for 18 to 24 hrs by broth microdilution method; assay type: functional; conditions: time 18-24 hrs; in short: as §1
Escherichia coli = experiment: Antibacterial activity against Escherichia coli ATCC 25922 assessed as bacterial growth inhibition incubated for 18 to 24 hrs by broth microdilution method; assay type: functional; conditions: time 18-24 hrs; in short: as §1
[14] = Selectivity ratio of CC50 for African green monkey Vero cells to MIC against Staphylococcus aureus ATCC 29213; assay type: toxicity, cell-based
[15] = Staphylococcus aureus, ATCC 29213, read-out: MIC

Row | Compound | MIC (Staphylococcus aureus [2]) [µg/mL] | MIC (Staphylococcus aureus [1]; [15]) [µg/mL] | MIC (Acinetobacter baumannii) [µg/mL] | MIC (Klebsiella pneumoniae) [µg/mL] | MIC (Pseudomonas aeruginosa) [µg/mL] | MIC (Escherichia coli) [µg/mL] | other results
1 | GENTAMICIN | 0.25 | – | – | – | – | – | MIC (Staphylococcus aureus [1]): 0.25 µg/mL
2 | C[C@@H](O)[C@H]1C(=O)N2C(C(=O)O)=C(S[C@@H]3CN[C@H](C(=O)N(C)C)C3)[C@H](C)[C@H]12 [MEROPENEM] | 0.63 | 0.063 (≈ 0.164 µM) | – | – | – | – | MIC (Staphylococcus aureus [3]): 4 µg/mL (≈ 10.4 µM); MIC (Staphylococcus aureus [4]): 8 µg/mL (≈ 20.9 µM); MIC (Staphylococcus aureus [5]): 8 µg/mL (≈ 20.9 µM); MIC (Staphylococcus aureus [6]): 64 µg/mL (≈ 167 µM); MIC (Staphylococcus aureus [7]): 64 µg/mL (≈ 167 µM); MIC (Staphylococcus aureus [8]): 1 µg/mL (≈ 2.61 µM); MIC (Staphylococcus aureus [9]): 0.125 µg/mL (≈ 0.326 µM); MIC (Staphylococcus aureus [10]): 8 µg/mL (≈ 20.9 µM); MIC (Staphylococcus aureus [11]): 64 µg/mL (≈ 167 µM); MIC (Staphylococcus aureus [12]): 64 µg/mL (≈ 167 µM); MIC (Staphylococcus aureus [13]): 64 µg/mL (≈ 167 µM)
3 | CCN1C(=O)[C@@]2(CN(C)C3(c4cc(I)ccc4-n4c3nc3ccccc3c4=O)C2(C#N)C#N)c2ccccc21 (stereo not given in full) | – | 0.25 (≈ 0.4 µM) | > 64 | > 64 | > 64 | > 64 | –
4 | CCN1C(=O)[C@]2(c3cc(Cl)ccc31)C(Cc1c[nH]c3ccccc13)NC1(c3cc(Cl)ccc3-n3c1nc1ccccc1c3=O)C2(C#N)C#N (stereo not given in full) | – | 0.25 (≈ 0.366 µM) | > 64 | > 64 | > 64 | > 64 | –
5 | CC(C)(O/N=C(\C(=O)N[C@@H]1C(=O)N2C(C(=O)[O-])=C(C[n+]3ccccc3)CS[C@H]12)c1csc(N)n1)C(=O)O [CEFTAZIDIME] | 8 | 8 (≈ 14.6 µM) | – | – | – | – | –
6 | CCN1C(=O)[C@]2(c3ccccc31)C(C(=O)NCC(=O)O)NC1(c3cc(Cl)ccc3-n3c1nc1ccccc1c3=O)C2(C#N)C#N (stereo not given in full) | – | 1 (≈ 1.61 µM) | > 64 | > 64 | > 64 | > 64 | selectivity ratio [14]: 10
7 | CCN1C(=O)[C@@]2(CN(C)C3(c4cc(I)ccc4-n4c3nc3ccc(Cl)cc3c4=O)C2(C#N)C#N)c2ccccc21 (stereo not given in full) | – | 1 (≈ 1.52 µM) | > 64 | > 64 | > 64 | > 64 | –
8 | CCN1C(=O)[C@]2(c3ccccc31)C(Cc1ccccc1)NC1(c3cc(Br)ccc3-n3c1nc1ccccc1c3=O)C2(C#N)C#N (stereo not given in full) | – | 0.25 (≈ 0.383 µM) | > 64 | > 64 | > 64 | > 64 | –
9 | CCCCCCCCCC(=O)N[C@@H](Cc1c[nH]c2ccccc12)C(=O)N[C@H](CC(N)=O)C(=O)N[C@@H](CC(=O)O)C(=O)N[C@@H]1C(=O)NCC(=O)N[C@@H](CCCN)C(=O)N[C@@H](CC(=O)O)C(=O)N[C@H](C)C(=O)N[C@@H](CC(=O)O)C(=O)NCC(=O)N[C@H](CO)C(=O)N[C@@H]([C@H](C)CC(=O)O)C(=O)N[C@@H](CC(=O)c2ccccc2N)C(=O)O[C@@H]1C | 1 | 1 (≈ 0.617 µM) | – | – | – | – | –
